SMILES strings stand for the structures.

A word on the IC50: it is the point on the concentration scale where inhibition reaches its midpoint.

In the assay the target is T1, Proteinase-activated receptor 1 (Homo sapiens, UniProt P25116).
T1 sequence (P25116 whole entry): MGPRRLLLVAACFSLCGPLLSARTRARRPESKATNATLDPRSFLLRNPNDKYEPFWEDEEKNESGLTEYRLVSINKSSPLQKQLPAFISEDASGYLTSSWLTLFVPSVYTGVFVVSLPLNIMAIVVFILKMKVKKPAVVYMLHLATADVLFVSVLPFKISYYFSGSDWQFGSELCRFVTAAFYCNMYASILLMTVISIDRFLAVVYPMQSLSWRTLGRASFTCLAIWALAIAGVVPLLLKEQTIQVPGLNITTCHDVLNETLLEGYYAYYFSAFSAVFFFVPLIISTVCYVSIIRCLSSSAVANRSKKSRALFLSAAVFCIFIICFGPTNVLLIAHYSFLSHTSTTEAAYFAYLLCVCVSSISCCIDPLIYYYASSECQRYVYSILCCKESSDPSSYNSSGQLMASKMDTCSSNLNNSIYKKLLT
The assay is described as follows: Negative allosteric modulation of PAR1 in human EAhy926 cells assessed as reduction in TFLLRN-NH2-induced intracellular calcium mobilization incubated for 15 mins followed by TFLLRN-NH2 addition by Fluo-4-AM dye based fluorescence assay. The essentials:
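Adherent EA.hy926 endothelial cells in 96-well format, intracellular Ca2+ mobilization triggered by PAR1 agonist TFLLRN-NH2 at 5 µM; single-point % inhibition at 10 µM (n = 4 wells, SEM); 7-point concentration-response curves, 3 wells per concentration, pIC50 from 4-variable non-linear regression; average IC50 ± SEM over independent assays.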
(In general: A change in cytosolic calcium serves as a functional read-out for many receptors and channels.)

`CCCC(=O)Nc1cccc(NC(=O)c2ccccc2Br)c1`: the IC50 stood at 794 nM.

The values above are taken from BindingDB's records for doi:10.1016/j.bmc.2019.06.043 (Marquette University, 2019).
